In the data set the test system is MS2 coat protein. As to the kind of experiment: apparent Kd, MS2 coat protein; higher = weaker binding; RNA-MaP array; FMN 200 µM where present. The method, boiled down:
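Stalled E. coli RNA polymerase transcribed each design on Illumina sequencing-chip clusters. The clusters were titrated with SNAP-549-labelled MS2 coat protein, starting at 0.7 or 1.5 nM and doubling up to 3 µM, first without ligand and then with constant ligand, in 100 mM Tris-HCl pH 7.5, 80 mM KCl, 4 mM MgCl2, BSA, DTT, yeast tRNA and Tween-20. Green signal was normalised to red-channel RNA signal and to the control-cluster median Fmax. The apparent Kd is the median of filtered binding-curve fits made for each cluster.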

The mark [1] stands for this setting: designed as: OFF switch for flavin mononucleotide, no ligand.
The mark [2] stands for this setting: ligand present: flavin mononucleotide, designed as: OFF switch for flavin mononucleotide.
Where [3] appears, read: designed as: ON switch for flavin mononucleotide, no ligand.
Where [4] appears, read: ligand present: flavin mononucleotide, designed as: ON switch for flavin mononucleotide.

What is called apparent Kd is the concentration giving half-maximal binding under the conditions of the assay.

Consider “GUAGAGUAAGGAUAUCAAGAAUAGGAUAGAAUGGUUAGAAUUGAGAAGGUACAUGAGGAUCACCCAUGUAAUGU”, for which the “apparent Kd” value reads like this: under setting [1], 20.9 nM; under setting [2], 21 nM.

In the case of “GGAUUUGUUCCAAUUUCGGUGAGUAAGGAUAUGCAUGGCAUACAUGAGGAUCACCCAUGUUGUCGGCAGAAGGUGCCACAACGU”, the “apparent Kd” value under setting [3] came to 59.4 nM and the “apparent Kd” value under setting [4] stood at 15.2 nM.

On to “GGUGCCAUGUAGAAGGCAGAUCUGAUUCAGAUCUGAGGAUAUACAUGAGGAUCACCCAUGUAAAGGCACCGCCCGAGAGUGCAA”, for which the “apparent Kd” value is 7.46 nM under setting [1] and 17.6 nM under setting [2].

Take “GUGUAGGCAGGAUAUACAUGAGGAUCACCCAUGUGAAUAAGAUAGAAUAAGAUAAAGUGUAGAAGGGUUAGUGU”: the “apparent Kd” value was determined as 40.7 nM under setting [1] and 32.4 nM under setting [2].

For “AAGUGCCUGUCGAUGCUCGACAUGAGGAUCACCCAUGUACAGCAGGAUAUGCAGAACUACCUCGUGCAGAAGGGCUGUACCAAU”, the “apparent Kd” value runs as follows: under setting [1], 97.1 nM; under setting [2], 80.1 nM.

In the case of “AGACUGAAGCAAGGAUAUUGUAAGGUUAAUGUACAAGAAGGUGCUGUUUAUGUCUCUUAACAUGAGGAUCACCCAUGUUUUGAA”, the “apparent Kd” value under setting [3] turned out to be 19.1 nM and the “apparent Kd” value under setting [4] was found to be 19.2 nM.

“GUUUCACAUGAGGAUCACCCAUGUGAGGAUAUGGACUUAUUGGCAAUAGUCGAUGGGUUCAGAAGGCGCGUGAU”: the “apparent Kd” value was found to be 67.9 nM under setting [1] and 71.2 nM under setting [2].

Turning to “UUUAGUUGCGGGCAGGAUAUGUAUUAAAAUACAUGAGGAUCACCCAUGUGCGGGUAUAACACCCGACAGAAGGGCCAAUCGCGAC”, the “apparent Kd” value is, setting by setting: under setting [3], 322 nM; under setting [4], 33.3 nM.

Consider “AGUAAGAUGCAGAAGGUGUCAGCGAGAGCUACGACAUGAGGAUCACCCAUGUACUAGGUAGAGUACAAGGAUAUGCAUCUUACA”, for which the “apparent Kd” value by setting is: under setting [3], 324 nM; under setting [4], 24.6 nM.

With “AAGAAGUUAGGAUAUGCAUGGCGGGACUUGCGUCGUGGCGUGCAGAAGGAACAUGAGGAUCACCCAUGUAAAGA”, the “apparent Kd” value is, setting by setting: under setting [1], 29.1 nM; under setting [2], 18.3 nM.

“GCCAUCGCAUGAGGAUAUGGCACCGUUGCGGUGCCAGAAGGCAUGUCAAAUGACAUGAGGAUCACCCAUGUAGUUAAGAUGGCA”: the “apparent Kd” value reads like this: under setting [3], 218 nM; under setting [4], 13.8 nM.

Take “AAACAUGUCCGAGGAUAUCUGGAAACAUUUUCAAGAGAAGGCGGACAUGAGGAUCACCCAUGUCUCUCCUCAUCAACCACAAAU”: the “apparent Kd” value is, setting by setting: under setting [1], 8.83 nM; under setting [2], 56.2 nM.

Consider “CAUGCACAUGAGGAUCACCCAUGUCAGGAUAUCUAUCAUAGCAUCGAAAGAUGCGGGUAGAGAAGGGACAACCC”, for which the “apparent Kd” value under setting [1] worked out at 16.2 nM and the “apparent Kd” value under setting [2] was 16.4 nM.

For the sequence “GCCAGGAUGUAAGGAUAUGCUGAGGAUAACUCAGCAGAAGGUACAUGAGGAUCACCCAUGUAAUCCAAUAAUAAAUAACCUGGC”, the “apparent Kd” value under setting [1] turned out to be 11.8 nM and the “apparent Kd” value under setting [2] was 23.8 nM.

Consider “CGGUCGAAGUAAGGAUAUCGACUGGAUAACAGUCGAGAAGGUACAUGAGGAUCACCCAUGUAAUCCUAUAAUAAAUAACGACCG”, for which the “apparent Kd” value came out at 12.1 nM under setting [1] and 15.5 nM under setting [2].

On to “AAAACACAUGAGGAUCACCCAUGUGAGGAUAUCGUGCAGUAGACGAAAGUCUACUGCACGAGAAGGCACAAGGA”, for which the “apparent Kd” value under setting [1] amounted to 49 nM and the “apparent Kd” value under setting [2] turned out to be 81.3 nM.

As to “GCAGCAUAAAUUAUACAUGAGGAUCACCCAUGUUACAUGUGUAAGGAUAUUGAGGUUAUUAUUGGCAAGAAGGUACAAUGCUGC”, the “apparent Kd” value was 15.2 nM under setting [3] and 8.57 nM under setting [4].

For “UUUACAUGAGGAUCACCCAUGUAUAGAACGGUUAAUUAAAGUGAGGAUAUACAUAAUUUUAAAUUGUAGAAGGCACUGGGUACA”, the “apparent Kd” value is, setting by setting: under setting [3], 14.4 nM; under setting [4], 19.9 nM.

With “GUCGGAAACGACAAGUAGCAAUCGGAGGAUAUUCAUGGAAACAUGAGGAUCACCCAUGUAAAUUGGGAGAAGGCCGAUUGCUAC”, the “apparent Kd” value under setting [3] came to 1220 nM and the “apparent Kd” value under setting [4] was found to be 93.6 nM.

Regarding “GGAGACCUCACAGGAUAUGCUGGACUUUGUCCAGCAGAAGGGUGAACACAUGAGGAUCACCCAUGUGGUCUCCAAAUAUUUAAU”, the “apparent Kd” value by setting is: under setting [3], 816 nM; under setting [4], 74.2 nM.

Consider “UUAGCAUACCGAGGAUAUUCAUAUAAUAAAUAAACAUGAGGAUCACCCAUGUGGCGAAAGCCUAGGGAGAAGGCGGAAUGCUAC”, for which the “apparent Kd” value reads like this: under setting [3], 206 nM; under setting [4], 26.5 nM.

For “UUACAUACAAAGGUACAUGAGGAUCACCCAUGUUUGUUGGGAAGAAGGGUAACAAUACUACACAUACAGGAUAUUUCACAAAUA”, the “apparent Kd” value was 48 nM under setting [3] and 31.3 nM under setting [4].

For the sequence “AUAAUGUGAGGAUAUCAGUCGUACAGCUUCGGCUGUACGACUGAGAAGGCACAUGAGGAUCACCCAUGUGGUCA”, the “apparent Kd” value stood at 499 nM under setting [1] and 84.2 nM under setting [2].

For “CUCUUGUGAGGAUAUCAGGUGUGCUAGCGUACUGGUACAUCUGAGAAGGCACAUGAGGAUCACCCAUGUUUCUA”, the “apparent Kd” value under setting [1] came out at 148 nM and the “apparent Kd” value under setting [2] worked out at 23.2 nM.

In the case of “GCAGUAAAUAAAUGCACAUGAGGAUCACCCAUGUGGGAGGCACAGGAUAUCGUAUCAUAGUGGUACGAGAAGGGUGAUAAUCUC”, the “apparent Kd” value came to 425 nM under setting [3] and 84.4 nM under setting [4].

Regarding “AAUUGGAACUAAGGAUAUCUGUAUUUUGUUGAAACAUGAGGAUCACCCAUGUUCAUGAAAUUAUAGGAGAAGGUAGAUCCAUAA”, the “apparent Kd” value turned out to be 5 nM under setting [3] and 4.6 nM under setting [4].

Turning to “AUCAGCUCGUCAGGAUAUACGUCACUGCGUCAGCAGUGUGGUAAAAUCACAUGAGGAUCACCCAUGUAGAAGGGACGAGCUGAU”, the “apparent Kd” value is, setting by setting: under setting [1], 6.18 nM; under setting [2], 14.4 nM.

Take “ACAAGGCAUGUAGGAUAUCCAUUGCGUCGCGAUGGAGAAGGACAACACACAUGAGGAUCACCCAUGUGGUCACCCAUGUCGUGU”: the “apparent Kd” value under setting [1] came to 51.3 nM and the “apparent Kd” value under setting [2] is 169 nM.

On to “GCACAUUUGUAAGGAUAUACAACAUGAGGAUCACCCAUGUGUUGGAAUUUAGUAGAAGGUACAGACAUGAGUAUCACUUUUGUA”, for which the “apparent Kd” value was found to be 72.7 nM under setting [3] and 51.9 nM under setting [4].

As for “UGAAAUCAUGUAGGAUAUGCAUGGCGAAGCUACGCAGAAGGACAUGAGGAUCACCCAUGUUAUAGCUACCCAGUUCGGUGGCAC”, the “apparent Kd” value by setting is: under setting [1], 46 nM; under setting [2], 136 nM.

Consider “AAUAUGAGCUGGAAUAUAAACCUGACAUGAGGAUCACCCAUGUAGGAUAUCAGCACGAUAAGUGCUGAGAAGGACAACCAGCUC”, for which the “apparent Kd” value under setting [1] turned out to be 14 nM and the “apparent Kd” value under setting [2] was 14.5 nM.

With “AAGAAGUAAGGAUAUGCAUGGCGGGACUUGCGUCGUGGCGUGCAGAAGGUACAUGAGGAUCACCCAUGUAAAGA”, the “apparent Kd” value runs as follows: under setting [1], 27.2 nM; under setting [2], 15.4 nM.

For the sequence “UGUCGGUAGUAGAAGGGUAAGACAUGAGGAUCACCCAUGUGAUUUGGGUAUACAGGAUAUGCUUAUAUAUAAGAUUAAAUUAUU”, the “apparent Kd” value reads like this: under setting [1], 674 nM; under setting [2], 470 nM.

In the case of “AACAUCGCAGGAUAUUCGUGCUCAGACAUGAGGAUCACCCAUGUUUGGUGGGUUGGAGAAGGAGAAGGGCGAUGGA”, the “apparent Kd” value under setting [1] came to 103 nM and the “apparent Kd” value under setting [2] was 137 nM.

As for “AAAAGACAUGAGGAUCACCCAUGUCAGGAUAUCUUCCGUAGGCCGAAUGGCUUCCGGUGGAGAAGGGACAUCGG”, the “apparent Kd” value amounted to 50.7 nM under setting [1] and 104 nM under setting [2].

For the sequence “AAGGUGUUAGGAUAUCGUAGUUUGUGGCAGACGGGAUUUUGCGAGAAGGAACAUGAGGAUCACCCAUGUCGGAU”, the “apparent Kd” value by setting is: under setting [1], 28.4 nM; under setting [2], 28.2 nM.

Turning to “AUCGAGUAAGGAUAUACAUGAGGAUCACCCAUGUCCGUGAGGUAAGUUUGUGUCCGGCGUAGAAGGUACUGCAU”, the “apparent Kd” value by setting is: under setting [1], 52.1 nM; under setting [2], 121 nM.

As to “AAGGAUAGAGGAUAUACAUAGAUACAGAUUCAUGUAGUCCUACAUGAGGAUCACCCAUGUAGAAGGCUAUCCUA”, the “apparent Kd” value is 15.6 nM under setting [1] and 83.8 nM under setting [2].

For “UAUAUAUAGUAAGGAUAUGUAUUAAUUUUAUAAACAGAAGGUACUGACAUGAGGAUCACCCAUGUUUUAGUGUGGGCAUGUAGA”, the “apparent Kd” value is 102 nM under setting [1] and 169 nM under setting [2].

As for “CUUAGGUGUACAUGAGGAUCACCCAUGUCCCUGGUCAUUAGACAGGAUAUAUGGGCGGUCGCUUCAUAGAAGGGUUAAAUGGGU”, the “apparent Kd” value is, setting by setting: under setting [3], 837 nM; under setting [4], 780 nM.

For the sequence “CCAAAAGCUACAGGAUAUCCGACUCGGUUGUCAGGAGAAGGGUGGCAAGACAUGAGGAUCACCCAUGUAGGGUCAUCCUUGAAA”, the “apparent Kd” value by setting is: under setting [1], 9.9 nM; under setting [2], 22.1 nM.

On to “GCAGCGCAUGUAGGAUAUCGGUCAGUUUCUGAUCGAGAAGGACAUGAGGAUCACCCAUGUAAAUUACCGACUUUGUCGGGCUGC”, for which the “apparent Kd” value reads like this: under setting [1], 10.2 nM; under setting [2], 39.2 nM.

Consider “CUGUACUGAGGAUAUACAUGAGGAUCACCCAUGUGUUCGAUACUAGUGAGGUCGAUUAGUAGAAGGCAGUACAG”, for which the “apparent Kd” value under setting [1] came to 23 nM and the “apparent Kd” value under setting [2] stood at 242 nM.

For “CCAGCCCGUGCAGGAUAUACAUGAGGAUCACCCAUGUAGGAGAAUCCGCCGGUAGAAGGGUACGGACGGGCGUCUGACGCUUGU”, the “apparent Kd” value under setting [1] was 5.87 nM and the “apparent Kd” value under setting [2] was determined as 6.33 nM.

On to “GUCAGCUCGUGAGGAUAUACAACACUGCUUCGGCAGUGUAUUAAGAUCACAUGAGGAUCACCCAUGUAGAAGGCACGCGCUGAU”, for which the “apparent Kd” value under setting [1] worked out at 12.9 nM and the “apparent Kd” value under setting [2] was 292 nM.

In the case of “AGUCAGAGCAGAGGAUAUAUACAUGAGGAUCACCCAUGUGACUGACUAUGCUAGAAAUAGCAUGUAUAGAAGGCUGCUCUGACA”, the “apparent Kd” value by setting is: under setting [1], 85 nM; under setting [2], 223 nM.

In the case of “UAGCAAACGACCUGUGUGUGACAUGAGGAUCACCCAUGUUAGAGAAGGCCGAUAGCGCCGCGUACGGAGGAUAUCUGACAGGGA”, the “apparent Kd” value was 24.1 nM under setting [1] and 30.3 nM under setting [2].

With “CGUAACUACAUAGGAUAUUGAUACAUGAGGAUCACCCAUGUUAUAGGGAUUAGUAUAAUAUUAAGCAAGAAGGAUGAAGUUACG”, the “apparent Kd” value is, setting by setting: under setting [3], 23.4 nM; under setting [4], 14.8 nM.

The values above are taken from the EternaBench riboswitch data.
